Experimental findings from paper PMC5522751 (Bioorganic & medicinal chemistry, 2017) are described below.

The target in assay [1] is human 20S proteasome trypsin-like (T-L, β2) site (Homo sapiens, UniProt P49720+Q99436). Briefly: Fluorogenic assay for 20S human proteasome inhibition, trypsin-like site. The assay is classed as biochemical.
For assay [2], the target named is human 20S proteasome caspase-like (C-L, β1) site (Homo sapiens, UniProt P28072+Q99436). Briefly: Fluorogenic assay for 20S human proteasome inhibition, caspase-like site. The assay is classed as biochemical.
Assay [3] concerns the target human FAS-TE (Homo sapiens, UniProt P49327). Briefly: Fluorogenic assay for human FAS-TE inhibition. The assay is classed as biochemical. The conditions noted are these: for reduction (drop) of FAS-TE activity: compared to 21.
Assay [4] deals with human 20S proteasome chymotrypsin-like (ChT-L, β5) site (Homo sapiens, UniProt P20618+P28074). Briefly: Fluorogenic assay for 20S human proteasome inhibition, chymotrypsin-like site. The assay is classed as biochemical. The note with it: compared to the diastereomeric β-lactone 21.
For assay [5], the target named is FAS (Homo sapiens, UniProt P49327). Briefly: Activity-based in situ competitive labelling against ABPP probe 28, FAS band. The assay is classed as cell-based. The conditions noted are these: MCF-7 cells, 30 min preincubation with inhibitor, then 10 µM probe 28 for 30 min. The method, boiled down: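 Cells at 80–90% confluency were washed and given serum-free medium with test compound (10–100 µM; 1, 2.5, 5, 10-fold excess over probe) or DMSO, 30 min at 37 °C, 5% CO2. Alkyne probe was added (10 µM final) for 30 min. Soluble lysate (1% NP-40/1% deoxycholate, ~1.0 mg/mL) was clicked to TAMRA-N3 (100 µM; 1 mM CuSO4, 1 mM TCEP, 100 µM TBTA) for 1–1.5 h, RT, dark. Read-out: 10% SDS-PAGE, in-gel fluorescence.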
Sequence of FAS (P49327 whole entry): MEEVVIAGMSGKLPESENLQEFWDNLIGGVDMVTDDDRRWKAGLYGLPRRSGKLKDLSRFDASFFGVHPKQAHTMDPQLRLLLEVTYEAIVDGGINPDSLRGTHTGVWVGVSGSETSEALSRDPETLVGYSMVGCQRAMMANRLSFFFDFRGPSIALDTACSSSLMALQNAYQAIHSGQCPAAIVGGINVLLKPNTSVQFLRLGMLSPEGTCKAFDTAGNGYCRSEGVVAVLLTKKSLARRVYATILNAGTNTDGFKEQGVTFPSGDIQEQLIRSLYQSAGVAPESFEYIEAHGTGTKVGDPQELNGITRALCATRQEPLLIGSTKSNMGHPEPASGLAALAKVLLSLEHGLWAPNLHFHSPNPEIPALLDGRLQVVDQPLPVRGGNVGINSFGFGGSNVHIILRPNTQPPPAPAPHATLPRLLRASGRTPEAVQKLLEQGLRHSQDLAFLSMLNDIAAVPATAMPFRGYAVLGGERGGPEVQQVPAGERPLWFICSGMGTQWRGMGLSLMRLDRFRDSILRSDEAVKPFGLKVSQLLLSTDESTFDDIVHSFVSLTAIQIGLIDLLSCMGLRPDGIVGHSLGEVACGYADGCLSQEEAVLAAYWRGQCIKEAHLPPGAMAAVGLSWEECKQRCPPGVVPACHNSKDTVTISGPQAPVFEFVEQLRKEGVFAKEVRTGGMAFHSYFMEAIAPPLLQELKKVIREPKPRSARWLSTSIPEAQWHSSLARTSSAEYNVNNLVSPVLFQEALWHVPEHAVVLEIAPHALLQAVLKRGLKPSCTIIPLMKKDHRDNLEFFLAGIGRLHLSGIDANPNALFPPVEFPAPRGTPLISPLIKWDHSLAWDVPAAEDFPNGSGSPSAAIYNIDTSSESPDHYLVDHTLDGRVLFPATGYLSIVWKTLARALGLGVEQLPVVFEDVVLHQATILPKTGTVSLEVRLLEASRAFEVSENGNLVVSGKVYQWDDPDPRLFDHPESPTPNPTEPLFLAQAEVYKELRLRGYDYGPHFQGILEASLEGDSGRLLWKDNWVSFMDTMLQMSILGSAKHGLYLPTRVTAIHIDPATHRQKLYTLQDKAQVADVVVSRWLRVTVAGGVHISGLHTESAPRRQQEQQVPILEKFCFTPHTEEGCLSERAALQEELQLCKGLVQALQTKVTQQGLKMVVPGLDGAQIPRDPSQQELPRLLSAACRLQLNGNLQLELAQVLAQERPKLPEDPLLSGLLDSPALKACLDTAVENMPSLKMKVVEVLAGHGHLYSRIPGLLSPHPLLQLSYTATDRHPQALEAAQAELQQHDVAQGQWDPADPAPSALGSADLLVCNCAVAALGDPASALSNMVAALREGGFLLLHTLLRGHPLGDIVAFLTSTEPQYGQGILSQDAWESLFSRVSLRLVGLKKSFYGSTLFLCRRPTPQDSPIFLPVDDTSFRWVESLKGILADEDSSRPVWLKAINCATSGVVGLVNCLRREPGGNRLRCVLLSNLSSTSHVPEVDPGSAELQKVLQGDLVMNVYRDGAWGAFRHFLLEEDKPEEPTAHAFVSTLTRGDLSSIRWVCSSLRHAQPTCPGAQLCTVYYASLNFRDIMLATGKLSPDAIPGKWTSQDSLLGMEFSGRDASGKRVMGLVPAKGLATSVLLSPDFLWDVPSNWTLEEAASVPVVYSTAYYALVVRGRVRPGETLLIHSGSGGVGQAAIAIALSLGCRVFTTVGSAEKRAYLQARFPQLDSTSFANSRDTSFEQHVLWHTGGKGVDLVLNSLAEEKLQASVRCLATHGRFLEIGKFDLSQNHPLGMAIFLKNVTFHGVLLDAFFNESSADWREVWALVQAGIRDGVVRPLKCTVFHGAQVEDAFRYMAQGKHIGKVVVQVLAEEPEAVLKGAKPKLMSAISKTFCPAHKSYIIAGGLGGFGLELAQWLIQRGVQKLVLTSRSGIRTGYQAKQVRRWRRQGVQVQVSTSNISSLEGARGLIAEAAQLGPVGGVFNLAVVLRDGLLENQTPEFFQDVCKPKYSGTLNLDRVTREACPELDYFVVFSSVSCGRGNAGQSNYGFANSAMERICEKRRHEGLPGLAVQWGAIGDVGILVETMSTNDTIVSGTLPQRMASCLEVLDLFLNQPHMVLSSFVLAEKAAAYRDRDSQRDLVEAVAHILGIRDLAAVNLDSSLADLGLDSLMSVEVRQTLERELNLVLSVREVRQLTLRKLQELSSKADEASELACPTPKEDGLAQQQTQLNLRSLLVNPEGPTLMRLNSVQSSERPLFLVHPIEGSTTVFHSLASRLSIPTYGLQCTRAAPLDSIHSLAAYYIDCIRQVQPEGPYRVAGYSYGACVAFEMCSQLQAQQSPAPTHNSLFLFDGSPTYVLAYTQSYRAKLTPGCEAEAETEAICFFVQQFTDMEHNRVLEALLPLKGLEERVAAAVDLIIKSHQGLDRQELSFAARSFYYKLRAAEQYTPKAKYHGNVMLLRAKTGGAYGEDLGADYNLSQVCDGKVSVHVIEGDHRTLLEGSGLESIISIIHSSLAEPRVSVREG

Assay [6] concerns the target ChT-L (proteasome beta-5, PSB-5) (Homo sapiens, UniProt P20618+P28074). Briefly: Activity-based in situ competitive labelling against ABPP probe 28, ChT-L. The assay is classed as cell-based. The conditions noted are these: MCF-7 cells, 30 min preincubation with inhibitor, then 10 µM probe 28 for 30 min.

The IC50 is the point on the concentration scale where inhibition reaches its midpoint. The low end stands for greater potency in that assay, the high end for weaker potency in that assay.

Sequence of human FAS-TE (P49327 2207-2511 limits assumed): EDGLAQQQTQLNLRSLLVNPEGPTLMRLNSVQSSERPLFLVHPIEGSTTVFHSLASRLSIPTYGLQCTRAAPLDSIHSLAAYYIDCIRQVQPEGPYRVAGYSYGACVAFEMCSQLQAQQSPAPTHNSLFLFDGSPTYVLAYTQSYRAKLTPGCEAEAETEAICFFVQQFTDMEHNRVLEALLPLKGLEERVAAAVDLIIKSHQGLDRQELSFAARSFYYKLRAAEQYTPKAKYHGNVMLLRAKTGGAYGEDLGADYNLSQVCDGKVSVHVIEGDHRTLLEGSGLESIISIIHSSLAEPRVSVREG

As to `CCCCCCCCCCC[C@@H](C[C@@H]1OC(=O)[C@H]1CCCCCC)OC(=O)[C@H](CC(C)C)NC=O` [orlistat, Tetrahydrolipstatin, reference compound], the IC50 in assay [1] and in assay [2] was greater than 100 µM throughout.
Consider `CCCCCC[C@H]1C(=O)O[C@@H]1C(=O)NCCCC[C@H](NC(=O)OCc1ccccc1)C(=O)N[C@@H](C)C(=O)OCc1ccccc1` [compound 23], for which the “reduction (drop) of FAS-TE activity” value in assay [3] is ~ 8 fold. The IC50 in assay [1] and in assay [2] was greater than 100 µM each time. Further, the “reduction of proteasome ChT-L activity” value in assay [4] is ~ 8 fold.
For the compound `CCCCCC[C@@H]1C(=O)O[C@H]1C(=O)NCCCC[C@H](NC(=O)OCc1ccccc1)C(=O)N[C@@H](C)C(=O)OCc1ccccc1` [compound 21], the “potency against FAS-TE compared to orlistat” value in assay [3] (ratio of IC50 values, more potent than orlistat) is listed as 3 X. Moreover, the IC50 in assay [1] and in assay [2] was greater than 100 µM each time. Besides, in assay [5], the “excess of inhibitor over probe 28 that resulted in FAS signal reduction” value is listed as 10 fold. For the same compound, in assay [6], the “excess of inhibitor over probe 28 that resulted in ChT-L signal reduction” value is listed as 2.5 fold.
In assay [1], `CCCCCC[C@@]1(C)C(=O)O[C@@H]1C(=O)NCCCC[C@H](NC(=O)[C@H](C)NC(=O)OCc1ccccc1)C(=O)OCc1ccccc1` [compound 26] gave an IC50 greater than 100 µM.
`CCCCCC[C@]1(C)C(=O)O[C@H]1C(=O)NCCCC[C@H](NC(=O)[C@H](C)NC(=O)OCc1ccccc1)C(=O)OCc1ccccc1` [compound 25] came in with an IC50 in assay [1] greater than 100 µM. In assay [5], the “excess of inhibitor over probe 28 that resulted in FAS signal reduction” value is on record as “not able to compete effectively”. In addition, the “excess of inhibitor over probe 28 that resulted in ChT-L signal reduction” value in assay [6] is recorded as “not able to compete effectively”.
Turning to `CCCCCC[C@@H]1C(=O)O[C@H]1C(=O)NCCCC[C@H](NC(=O)CNC(=O)OCc1ccccc1)C(=O)OCc1ccccc1` [compound 18], in assay [3] (relative to derivative 17), the “drop in potency against FAS-TE” value is reported as ~ 3 fold. In addition, the IC50 in assay [1] was greater than 100 µM.
Consider `CCCCCC[C@@H]1C(=O)O[C@H]1C(=O)NCCCC[C@H](NC(=O)[C@H](C)NC(=O)c1ccc(Br)cc1)C(=O)OCc1ccccc1` [compound 20], for which the half-inhibitory concentration (IC50) in assay [1] was greater than 100 µM.
In assay [1], `CCCCCC[C@@]1(C)C(=O)O[C@H]1C(=O)NCCCC[C@H](NC(=O)[C@H](C)NC(=O)OCc1ccccc1)C(=O)OCc1ccccc1` [compound 27] showed an IC50 greater than 100 µM.
Still for that read-out and setting: the result for `CCCCCC[C@H]1C(=O)O[C@@H]1C(=O)NCCCC[C@H](NC(=O)CNC(=O)OCc1ccccc1)C(=O)OCc1ccccc1` [compound 24] reads greater than 100 µM.
In the case of `CCCCCC[C@@H]1C(=O)O[C@H]1C(=O)NCCCC[C@@H]1NC(=O)N([C@@H](C)C(=O)OCc2ccccc2)C1=O` [compound 22], the IC50 in assay [1] was greater than 100 µM; in assay [2] it was 7.93 ± 0.21 µM.
For `C#Cc1ccc(COC(=O)[C@H](C)NC(=O)[C@H](CCCCNC(=O)[C@@H]2OC(=O)[C@H]2CCCCCC)NC(=O)OCc2ccccc2)cc1` [compound 28], the “reduction (drop) of FAS-TE activity” value in assay [3] was ~ 2.5 fold. In addition, the concentration for half-maximal inhibition (IC50) in assay [1] and in assay [2] was greater than 100 µM each time.
Regarding `CCCCCC[C@@H]1C(=O)O[C@H]1C(=O)NCCCC[C@H](NC(=O)[C@H](C)NC(=O)OCc1ccccc1)C(=O)OCc1ccccc1` [compound 17], in assay [1], the IC50 was greater than 100 µM.
